In ChEMBL document CHEMBL1671620, “Mutations in the fks1 gene in Candida albicans, C. tropicalis, and C. krusei correlate with elevated caspofungin MICs uncovered in AM3 medium using the method of the European Committee on Antibiotic Susceptibility Testing” (2008):
Values after ≈ are worked out from the molar mass of the structure shown.

Legend:
Candida albicans [1] = experiment: Antifungal activity against Candida albicans isolate 20 harboring 1,3-beta-glucan synthase HS1 point mutant grown on AM3 media after 24 hrs by EUCAST microdilution method; details: isolate 20, 24 h
Candida albicans [2] = experiment: Antifungal activity against Candida albicans isolate 5 expressing wild type 1,3-beta-glucan synthase grown on AM3 media after 48 hrs by EUCAST microdilution method; assay type: functional; details: isolate 5, 24 h, in the assay text read “after 24 hrs” for “after 48 hrs”
How it was run: (§1)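 EUCAST (AFST-EUCAST) broth microdilution with caspofungin at 0.015 to 8 μg/ml final, in AM3 with glucose added to 2% final. Final inoculum was 10⁵ yeast cells/ml, with microplates prepared in batches and stored at −20°C. Plates were incubated at 35°C in humid ambient air and read spectrophotometrically after shaking at 24 h and 48 h. MIC was ≥50% growth reduction versus drug-free well; 90% end point also read at both times.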

Candida albicans [3] = experiment: Antifungal activity against Candida albicans isolate 16 expressing wild type 1,3-beta-glucan synthase grown on AM3 media after 48 hrs by EUCAST microdilution method; assay type: functional; details: isolate 16, 24 h, in the assay text read “after 24 hrs” for “after 48 hrs”
How it was run: as §1

Candida albicans [4] = experiment: Antifungal activity against Candida albicans isolate 8 expressing wild type 1,3-beta-glucan synthase grown on AM3 media after 48 hrs by EUCAST microdilution method; assay type: functional; details: isolate 8, 24 h, in the assay text read “after 24 hrs” for “after 48 hrs”
How it was run: as §1

Candida albicans [5] = experiment: Antifungal activity against Candida albicans isolate 4 expressing wild type 1,3-beta-glucan synthase grown on RPMI media after 24 hrs by EUCAST microdilution method; details: isolate 4, 24 h
Candida tropicalis [6] = experiment: Antifungal activity against Candida tropicalis isolate 1 expressing wild type 1,3-beta-glucan synthase grown on AM3 media after 48 hrs by EUCAST microdilution method; assay type: functional; details: isolate 1, 24 h, in the assay text read “24 hrs” for “48 hrs”
How it was run: as §1

Candida albicans [7] = experiment: Antifungal activity against Candida albicans isolate 9 expressing wild type 1,3-beta-glucan synthase grown on AM3 media after 48 hrs by EUCAST microdilution method; assay type: functional; details: isolate 9, 24 h, in the assay text read “after 24 hrs” for “after 48 hrs”
How it was run: as §1

Candida albicans [8] = experiment: Antifungal activity against Candida albicans isolate B311 expressing wild type 1,3-beta-glucan synthase grown on RPMI media after 24 hrs by EUCAST microdilution method; details: isolate B311, 24 h
Candida albicans [9] = experiment: Antifungal activity against Candida albicans isolate 2 expressing wild type 1,3-beta-glucan synthase grown on RPMI media after 24 hrs by EUCAST microdilution method; details: isolate 2, 24 h
Pichia kudriavzevii [10] = experiment: Antifungal activity against Candida krusei ATCC 6258 expressing wild type 1,3-beta-glucan synthase grown on AM3 media after 48 hrs by EUCAST microdilution method; assay type: functional; details: ATCC 6258, 24 h, in the assay text read “after 24 hrs” for “after 48 hrs”
How it was run: as §1

Candida albicans [11] = experiment: Antifungal activity against Candida albicans isolate 21 harboring 1,3-beta-glucan synthase HS1 point mutant grown on AM3 media after 24 hrs by EUCAST microdilution method; details: isolate 21, 24 h
Candida albicans [12] = experiment: Antifungal activity against Candida albicans isolate 15 expressing wild type 1,3-beta-glucan synthase grown on RPMI media after 24 hrs by EUCAST microdilution method; details: isolate 15, 24 h
Pichia kudriavzevii [13] = experiment: Antifungal activity against Candida krusei ATCC 6258 expressing wild type 1,3-beta-glucan synthase grown on RPMI media after 24 hrs by EUCAST microdilution method; details: ATCC 6258, 24 h
Candida albicans [14] = experiment: Antifungal activity against Candida albicans isolate 11 expressing wild type 1,3-beta-glucan synthase grown on AM3 media after 48 hrs by EUCAST microdilution method; assay type: functional; details: isolate 11, 24 h, in the assay text read “after 24 hrs” for “after 48 hrs”
How it was run: as §1

Candida tropicalis [15] = experiment: Antifungal activity against Candida tropicalis isolate 2 harboring 1,3-beta-glucan synthase HS1 point mutant grown on AM3 media after 24 hrs by EUCAST microdilution method; details: isolate 2, 24 h
Candida albicans [16] = experiment: Antifungal activity against Candida albicans isolate 14 expressing wild type 1,3-beta-glucan synthase grown on AM3 media after 48 hrs by EUCAST microdilution method; assay type: functional; details: isolate 14, 24 h, in the assay text read “after 24 hrs” for “after 48 hrs”
How it was run: as §1

Candida tropicalis [17] = experiment: Antifungal activity against Candida tropicalis isolate 2 harboring 1,3-beta-glucan synthase HS1 point mutant grown on RPMI media after 24 hrs by EUCAST microdilution method; details: isolate 2, 24 h
Candida albicans [18] = experiment: Antifungal activity against Candida albicans isolate 16 expressing wild type 1,3-beta-glucan synthase grown on RPMI media after 24 hrs by EUCAST microdilution method; details: isolate 16, 24 h
Candida albicans [19] = experiment: Antifungal activity against Candida albicans isolate 22 harboring 1,3-beta-glucan synthase HS1 point mutant grown on RPMI media after 24 hrs by EUCAST microdilution method; details: isolate 22, 24 h
Candida albicans [20] = experiment: Antifungal activity against Candida albicans isolate 23 harboring 1,3-beta-glucan synthase HS2 point mutant grown on RPMI media after 24 hrs by EUCAST microdilution method; details: isolate 23, 24 h
Candida albicans [21] = experiment: Antifungal activity against Candida albicans isolate 13 expressing wild type 1,3-beta-glucan synthase grown on AM3 media after 48 hrs by EUCAST microdilution method; assay type: functional; details: isolate 13, 24 h, in the assay text read “after 24 hrs” for “after 48 hrs”
How it was run: as §1

Candida albicans [22] = experiment: Antifungal activity against Candida albicans isolate 21 harboring 1,3-beta-glucan synthase HS1 point mutant grown on RPMI media after 24 hrs by EUCAST microdilution method; details: isolate 21, 24 h
Candida albicans [23] = experiment: Antifungal activity against Candida albicans isolate 24 harboring 1,3-beta-glucan synthase HS1 point mutant grown on AM3 media after 24 hrs by EUCAST microdilution method; details: isolate 24, 24 h
Candida albicans [24] = experiment: Antifungal activity against Candida albicans isolate 17 expressing wild type 1,3-beta-glucan synthase grown on RPMI media after 24 hrs by EUCAST microdilution method; details: isolate 17, 24 h
Candida albicans [25] = experiment: Antifungal activity against Candida albicans isolate 18 expressing wild type 1,3-beta-glucan synthase grown on RPMI media after 24 hrs by EUCAST microdilution method; details: isolate 18, 24 h
Candida albicans [26] = experiment: Antifungal activity against Candida albicans isolate 11 expressing wild type 1,3-beta-glucan synthase grown on RPMI media after 24 hrs by EUCAST microdilution method; details: isolate 11, 24 h
Candida tropicalis [27] = experiment: Antifungal activity against Candida tropicalis isolate 1 expressing wild type 1,3-beta-glucan synthase grown on RPMI media after 24 hrs by EUCAST microdilution method; details: isolate 1, 24 h

How did the MIC (Candida albicans [1]) turn out when `CC[C@H](C)C[C@H](C)CCCCCCCCC(=O)N[C@H]1C[C@@H](O)[C@@H](NCCN)NC(=O)[C@@H]2[C@@H](O)CCN2C(=O)[C@H]([C@H](O)CCN)NC(=O)[C@H]([C@H](O)[C@@H](O)c2ccc(O)cc2)NC(=O)[C@@H]2C[C@@H](O)CN2C(=O)[C@H]([C@@H](C)O)NC1=O` [CASPOFUNGIN] was run?
Its MIC is 2 µg/mL (≈ 1.83 µM).

What about the MIC (Candida albicans [2]) of the same compound?
The MIC was 0.03 µg/mL (≈ 0.0274 µM).

What about the MIC (Candida albicans [3]) of the same compound?
Its MIC is 0.03 µg/mL (≈ 0.0274 µM).

What about the MIC (Candida albicans [4]) of the same compound?
Its MIC is 0.03 µg/mL (≈ 0.0274 µM).

What about the MIC (Candida albicans [5]) of the same compound?
The MIC was 0.5 µg/mL (≈ 0.457 µM).

What about the MIC (Candida tropicalis [6]) of the same compound?
Its MIC is 0.06 µg/mL (≈ 0.0549 µM).

And the MIC (Candida albicans [7])?
The MIC was 0.03 µg/mL (≈ 0.0274 µM).

What about the MIC (Candida albicans [8]) of the same compound?
The MIC was 0.5 µg/mL (≈ 0.457 µM).

And the MIC (Candida albicans [9])?
The MIC was 0.25 µg/mL (≈ 0.229 µM).

What about the MIC (Pichia kudriavzevii [10]) of the same compound?
Its MIC is 0.06 µg/mL (≈ 0.0549 µM).

What about the MIC (Candida albicans [11]) of the same compound?
The MIC was 1 µg/mL (≈ 0.915 µM).

And the MIC (Candida albicans [12])?
Its MIC is 0.25 µg/mL (≈ 0.229 µM).

What about the MIC (Pichia kudriavzevii [13]) of the same compound?
Its MIC is 1 µg/mL (≈ 0.915 µM).

What about the MIC (Candida albicans [14]) of the same compound?
Its MIC is 0.03 µg/mL (≈ 0.0274 µM).

And the MIC (Candida tropicalis [15])?
The MIC was 1 µg/mL (≈ 0.915 µM).

And the MIC (Candida albicans [16])?
The MIC was 0.03 µg/mL (≈ 0.0274 µM).

What about the MIC (Candida tropicalis [17]) of the same compound?
Its MIC is 2 µg/mL (≈ 1.83 µM).

And the MIC (Candida albicans [18])?
Its MIC is 0.5 µg/mL (≈ 0.457 µM).

And the MIC (Candida albicans [19])?
Its MIC is 2 µg/mL (≈ 1.83 µM).

And the MIC (Candida albicans [20])?
The MIC was 2 µg/mL (≈ 1.83 µM).

And the MIC (Candida albicans [21])?
Its MIC is 0.03 µg/mL (≈ 0.0274 µM).

And the MIC (Candida albicans [22])?
Its MIC is 2 µg/mL (≈ 1.83 µM).

And the MIC (Candida albicans [23])?
Its MIC is 16 µg/mL (≈ 14.6 µM).

And the MIC (Candida albicans [24])?
The MIC was 0.5 µg/mL (≈ 0.457 µM).

And the MIC (Candida albicans [25])?
The MIC was 1 µg/mL (≈ 0.915 µM).

What about the MIC (Candida albicans [26]) of the same compound?
The MIC was 0.5 µg/mL (≈ 0.457 µM).

And the MIC (Candida tropicalis [27])?
Its MIC is 2 µg/mL (≈ 1.83 µM).
